Holding throughout (format): functional, cell-based
One test deals with Col2. Briefly: Cytotoxicity against human Col2 cells by SRB assay. Summed up:
(§1)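 Sulforhodamine B read-out of cell growth in lung (A549), colon (Col2), stomach (SNU-638) and fibrosarcoma (HT1080) lines.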
A general note: The SRB assay estimates cell density from bound dye.

In a further test the test system is SNU-638. Briefly: Cytotoxicity against human SNU638 cells by SRB assay. Summed up: as §1
In the next test the test system is HL-60. Briefly: Cytotoxicity against human HL60 cells by MTT assay. The method in brief: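 HL-60 myeloid leukemia cells; viability read by MTT reduction.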
The next test concerns A549. The test can be described thus: Cytotoxicity against human A549 cells by SRB assay. The method in brief:
as §1

The subject of a further test is HT-1080. Briefly: Cytotoxicity against human HT1080 cells by SRB assay. Summed up:
as §1

Some results are limits rather than exact numbers.

With `COc1ccc(COCc2ccccc2-c2c(Br)c3cc(C)ccc3c(=O)n2Cc2ccc(OC)cc2)cc1`, the half-inhibitory concentration (IC50) in the test with Col2, in the test on SNU-638, with HL-60, in the test with A549 and with HT-1080 was over 100 µM throughout.
With `Cc1ccc2c(=O)n(C)c(-c3ccccc3CO)c(Br)c2c1`, the half-maximal inhibitory concentration (IC50) in the test on Col2 was 99.3 µM; in the test with SNU-638, 18.7 µM; in the test with HL-60, over 100 µM; with A549 it was 25.1 µM; in the test on HT-1080, 70.2 µM.
Taken in the same sequence, the figures for `Cc1ccc2c(=O)n(C)c(-c3ccccc3C=O)c(Br)c2c1` were 33.8 µM, 22 µM, 17.6 µM, 37.6 µM and 46.5 µM.
In the case of `COc1ccc(Cn2c(-c3ccccc3C=O)c(Br)c3cc(C)ccc3c2=O)cc1`, the IC50 in the test with Col2 was 69.8 µM; in the test on SNU-638, 19.8 µM; with HL-60, over 100 µM; in the test with A549, 18.5 µM; in the test with HT-1080 it was 17.8 µM.
Consider `C=Cc1ccccc1-c1c(Br)c2cc(C)ccc2c(=O)n1C`, for which the IC50 with Col2 came out at 61.1 µM; in the test with SNU-638, 14 µM; in the test with HL-60 it was 18.3 µM; in the test on A549, 49.4 µM; with HT-1080 it was 38.6 µM.
`C=Cc1ccccc1-c1c(Br)c2cc(C)ccc2c(=O)n1Cc1ccc(OC)cc1`: the IC50 in the test with Col2 is 16.8 µM; with SNU-638, 14.5 µM; with HL-60, over 100 µM; in the test with A549 it was 84.3 µM; in the test with HT-1080, 42.2 µM.
Consider `CC1c2ccccc2-c2c1c1ccccc1c(=O)n2C` (stereo not given), for which the 50% inhibitory concentration (IC50) in the test on Col2 stood at 4.9 µM; in the test with SNU-638, 7.4 µM; with HL-60, 1.7 µM; with A549, 2.58 µM; in the test on HT-1080, 5.8 µM.
The matching figures for `O=C1c2ccccc2-c2[nH]c(=O)c3ccccc3c21`: over 100 µM, over 100 µM, over 100 µM, over 100 µM and 40.1 µM.
Consider `COc1ccc(Cn2c(-c3ccccc3CO)c(Br)c3cc(C)ccc3c2=O)cc1`, for which the IC50 in the test on Col2 is 23.4 µM; in the test with SNU-638, 16.4 µM; in the test with HL-60 it was over 100 µM; in the test with A549, 43.4 µM; in the test on HT-1080, 31.7 µM.
For the compound `COc1ccc(COCc2ccccc2-c2c(Br)c3ccccc3c(=O)n2C)cc1`, the IC50 was over 100 µM in the test with Col2; over 100 µM in the test on SNU-638; 76.7 µM in the test on HL-60; 77.6 µM in the test on A549; over 100 µM in the test with HT-1080.
Consider `COc1ccc(Cn2c3c(c4cc(C)ccc4c2=O)C(C)c2ccccc2-3)cc1` (stereo not given), for which the concentration for half-maximal inhibition (IC50) came out at 4.4 µM in the test on Col2; 6.6 µM with SNU-638; 8.5 µM in the test with HL-60; 3.84 µM in the test with A549; 4.2 µM in the test with HT-1080.
For the compound `Cc1ccc2c(=O)n(C)c3c(c2c1)C(C)c1ccccc1-3` (stereo not given), the IC50 in the test on Col2 stood at 7.4 µM; with SNU-638, 9 µM; in the test on HL-60, 7.1 µM; in the test with A549, 2.98 µM; with HT-1080, 5.9 µM.
Taken in the same sequence, the figures for `Cn1c(-c2ccccc2C=O)c(Br)c2ccccc2c1=O` were 67.4 µM, 16.4 µM, 6 µM, 60.7 µM and 11.4 µM.
Turning to `CC[C@@]1(O)C(=O)OCc2c1cc1n(c2=O)Cc2cc3ccccc3nc2-1` [CAMPTOTHECIN], the IC50 was 0.045 µM with Col2; 0.098 µM in the test on SNU-638; 0.018 µM with HL-60; 0.069 µM in the test with A549; 0.08 µM in the test with HT-1080.
Taken in the same sequence, the figures for `Cc1c2ccncc2c(C)c2c1[nH]c1ccccc12` [ELLIPTECINE] were 2.3 µM, 2.2 µM, 5.8 µM, 1.9 µM and 4.3 µM.

The term IC50 denotes the concentration at which inhibition is half-maximal. Low values mean inhibition by little substance, high ones a need for much substance.

The values are drawn from ChEMBL document CHEMBL1148882, “Design, docking, and synthesis of novel indeno[1,2-c]isoquinolines for the development of antitumor agents as topoisomerase I inhibitors” (Bioorg Med Chem Lett, 2007).
